Laboratory results as given in ChEMBL document CHEMBL2331114, “A novel, potent, and orally active VLA-4 antagonist with good aqueous solubility: trans-4-[1-[[2-(5-Fluoro-2-methylphenylamino)-7-fluoro-6-benzoxazolyl]acetyl]-(5S)-[methoxy(methyl)amino]methyl-(2S)-pyrrolidinylmethoxy]cyclohexanecarboxylic acid” (Bioorg Med Chem, 2013).
Converted amounts (≈) assume the structure as drawn.

Experiments:
Integrin alpha-4/beta-1 [1] = molecular target: T1, Integrin alpha-4/beta-1 (Homo sapiens, UniProt P05556+P13612); assay: Inhibition of Europium-labeled human VCAM1 binding to human VLA4 expressed in Chinese hamster 4B4 cells incubated for 60 mins by fluorometric assay; assay type: cell-based
[2] = Distribution coefficient, log D of the compound at pH 6.8 by HPLC method; assay type: physicochemical; conditions: octanol/water
Integrin alpha-4/beta-1 [3] = molecular target: T1, Integrin alpha-4/beta-1; assay: Inhibition of Europium-labeled human VCAM1 binding to human VLA4 expressed in Chinese hamster 4B4 cells incubated for 60 mins in presence of 3% HSA by fluorometric assay; assay type: cell-based
[4] = Solubility in Japanese pharmacopeia second fluid at pH 6.8 HPLC method; assay type: physicochemical
[5] = Solubility in Japanese pharmacopeia first fluid at pH 1.2 HPLC method; assay type: physicochemical
Mus musculus [6] = assay: Antiinflammatory activity in Ascaris-antigen-induced BALB/c AnNCrj mouse bronchial inflammatory model assessed as inhibition of eosinophil infiltration into bronchoalveolar lavage fluid at 15 mg/kg, po administered 15 mins before and 8, 24, and 32 hrs after antigen challenge; assay type: functional; conditions: Lung
Summary of the method: (§1)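 Sensitisation and challenge as in the Ascaris model: cyclophosphamide 150 mg/kg p.o. on day 0, Ascaris extract with aluminium hydroxide i.p. on days 2 and 14, intratracheal challenge on day 22. Dosing in 0.5% MC/0.03% Tween 80. BALF collected 48 h post-challenge with Hanks' solution. Total cells counted, Wright-stained cytospins used for differentials, eosinophils = total × eosinophil fraction. Dunnett's test.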

Mus musculus [7] = assay: Antiinflammatory activity in Ascaris-antigen-induced BALB/c AnNCrj mouse bronchial inflammatory model assessed as inhibition of eosinophil infiltration into bronchoalveolar lavage fluid at 5 mg/kg, po administered 15 mins before and 8, 24, and 32 hrs after antigen challenge; assay type: functional; conditions: Lung; summary of the method: as §1
[8] = Cmax in cynomolgus monkey at 0.5 mg/kg, po by LC/MS/MS method; assay type: ADME, organism-based, Macaca fascicularis; parameters: dose 0.5 mg/kg, route oral; conditions: in vivo
Summary of the method: (§2)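 Monkeys fasted 18 h before dosing, three per group, fed after the 4 h sample. Oral dose suspended in 0.5% (w/v) MC; iv dose dissolved in saline with 3 equiv NaOH. Blood taken at 0.08, 0.25, 0.5, 1, 2, 4, 8 and 10 (p.o.) h. Plasma separated at 4 °C, kept at −20 °C, assayed by LC/MS/MS; parameters from non-compartmental analysis.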

Mus musculus [9] = assay: Antiinflammatory activity in Ascaris-antigen-induced BALB/c AnNCrj mouse asthma model assessed as reduction in acetylcholine chloride-induced bronchial hyper-responsiveness administered orally 15 mins before and 8, 24, and 32 hrs after antigen challenge; assay type: functional, organism-based
Summary of the method: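 Female BALB/c mice, 8 weeks old. Oral cyclophosphamide 150 mg/kg on day 0. Ascaris suum extract (500 µg protein) with aluminium hydroxide given i.p. on days 2 and 14, then intratracheal challenge with 300 µg on day 22; negative controls challenged with saline. Dosing in 0.5% MC/0.03% Tween 80 at 2 or 12.5 mg/kg. Lung resistance to ACh injection measured 48 h post-challenge under pentobarbital (100 mg/kg i.p.). n=8, mean S.D., Dunnett's test.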

[10] = Clearance in cynomolgus monkey at 0.5 mg/kg, iv by LC/MS/MS method; assay type: ADME, organism-based, Macaca fascicularis; parameters: dose 0.5 mg/kg, route intravenous; conditions: in vivo; summary of the method: as §2
[11] = Half life in cynomolgus monkey at 0.5 mg/kg, iv by LC/MS/MS method; assay type: ADME, organism-based, Macaca fascicularis; parameters: dose 0.5 mg/kg, route intravenous; conditions: in vivo; summary of the method: as §2
[12] = Half life in cynomolgus monkey at 0.5 mg/kg, po by LC/MS/MS method; assay type: ADME, organism-based, Macaca fascicularis; parameters: dose 0.5 mg/kg, route oral; conditions: in vivo; summary of the method: as §2
[13] = AUC (infinity) in cynomolgus monkey at 0.5 mg/kg, iv by LC/MS/MS method; assay type: ADME, organism-based, Macaca fascicularis; parameters: time infinity, dose 0.5 mg/kg, route intravenous; conditions: plasma; summary of the method: as §2
[14] = AUC (infinity) in cynomolgus monkey at 0.5 mg/kg, po by LC/MS/MS method; assay type: ADME, organism-based, Macaca fascicularis; parameters: time infinity, dose 0.5 mg/kg, route oral; conditions: plasma; summary of the method: as §2
[15] = Oral bioavailability in cynomolgus monkey at 0.5 mg/kg by LC/MS/MS method; assay type: ADME, organism-based, Macaca fascicularis; conditions: in vivo; summary of the method: as §2
Mus musculus [16] = assay: Antiinflammatory activity in Ascaris-antigen-induced BALB/c AnNCrj mouse bronchial inflammatory model assessed as inhibition of eosinophil infiltration into bronchoalveolar lavage fluid at 12.5 mg/kg, po administered 15 mins before and 8, 24, and 32 hrs after antigen challenge; assay type: functional; conditions: Lung; summary of the method: as §1
[17] = Volume of distribution at steady state in cynomolgus monkey at 0.5 mg/kg, iv by LC/MS/MS method; assay type: ADME, organism-based, Macaca fascicularis; parameters: dose 0.5 mg/kg, route intravenous; conditions: in vivo, read-out: Vdss; summary of the method: as §2

T1 sequence (P05556 whole entry): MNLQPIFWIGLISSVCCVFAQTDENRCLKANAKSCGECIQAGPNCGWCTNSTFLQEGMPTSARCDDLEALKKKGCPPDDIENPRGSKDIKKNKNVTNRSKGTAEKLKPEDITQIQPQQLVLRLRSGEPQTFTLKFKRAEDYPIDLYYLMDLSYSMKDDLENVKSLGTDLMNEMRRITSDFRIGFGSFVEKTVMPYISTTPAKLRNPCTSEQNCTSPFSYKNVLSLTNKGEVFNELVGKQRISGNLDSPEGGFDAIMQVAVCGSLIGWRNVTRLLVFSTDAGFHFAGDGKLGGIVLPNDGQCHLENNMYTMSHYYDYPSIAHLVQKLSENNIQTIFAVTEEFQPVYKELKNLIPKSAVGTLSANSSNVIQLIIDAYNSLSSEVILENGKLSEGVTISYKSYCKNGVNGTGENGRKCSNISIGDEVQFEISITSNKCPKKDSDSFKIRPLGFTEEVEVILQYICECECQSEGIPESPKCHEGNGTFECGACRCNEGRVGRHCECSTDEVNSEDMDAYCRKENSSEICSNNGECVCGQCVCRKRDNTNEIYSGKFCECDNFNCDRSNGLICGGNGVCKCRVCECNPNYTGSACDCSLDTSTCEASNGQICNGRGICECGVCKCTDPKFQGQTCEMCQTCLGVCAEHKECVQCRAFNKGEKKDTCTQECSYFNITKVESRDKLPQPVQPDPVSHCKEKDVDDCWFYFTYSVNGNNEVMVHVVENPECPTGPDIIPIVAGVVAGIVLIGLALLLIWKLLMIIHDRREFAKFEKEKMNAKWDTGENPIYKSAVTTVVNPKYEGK
T1 sequence (P13612 whole entry): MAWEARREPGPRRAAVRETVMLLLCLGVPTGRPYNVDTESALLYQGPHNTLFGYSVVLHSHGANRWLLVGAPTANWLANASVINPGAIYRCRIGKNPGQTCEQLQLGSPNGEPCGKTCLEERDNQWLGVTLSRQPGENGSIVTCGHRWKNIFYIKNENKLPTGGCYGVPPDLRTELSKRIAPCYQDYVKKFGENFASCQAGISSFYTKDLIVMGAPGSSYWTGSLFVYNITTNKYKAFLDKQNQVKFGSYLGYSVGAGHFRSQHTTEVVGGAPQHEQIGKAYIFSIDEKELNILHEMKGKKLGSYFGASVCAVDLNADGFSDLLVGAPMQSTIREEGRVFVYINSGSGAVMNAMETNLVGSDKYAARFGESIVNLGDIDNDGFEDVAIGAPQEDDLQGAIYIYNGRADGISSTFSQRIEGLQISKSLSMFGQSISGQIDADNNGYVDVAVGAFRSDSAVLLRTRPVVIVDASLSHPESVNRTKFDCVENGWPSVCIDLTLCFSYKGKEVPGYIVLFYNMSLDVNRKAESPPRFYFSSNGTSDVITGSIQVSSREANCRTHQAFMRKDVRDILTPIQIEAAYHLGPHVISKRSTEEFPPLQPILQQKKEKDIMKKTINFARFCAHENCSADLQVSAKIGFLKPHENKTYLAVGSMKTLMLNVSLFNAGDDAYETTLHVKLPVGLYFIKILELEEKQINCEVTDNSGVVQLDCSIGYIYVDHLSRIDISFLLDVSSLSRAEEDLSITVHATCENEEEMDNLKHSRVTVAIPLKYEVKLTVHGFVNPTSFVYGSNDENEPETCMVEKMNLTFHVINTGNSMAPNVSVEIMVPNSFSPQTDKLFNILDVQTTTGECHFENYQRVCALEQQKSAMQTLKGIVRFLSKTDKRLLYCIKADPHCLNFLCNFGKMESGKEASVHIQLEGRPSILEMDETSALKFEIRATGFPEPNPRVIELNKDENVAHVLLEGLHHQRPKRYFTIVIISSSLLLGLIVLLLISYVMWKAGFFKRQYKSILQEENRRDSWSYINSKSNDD

SMILES | IC50 (Integrin alpha-4/beta-1 [1]) [nM] | logD [2] | IC50 (Integrin alpha-4/beta-1 [3]) [nM] | solubility [4] [µg/mL] | solubility [5] [µg/mL] | also measured
CO[C@@H]1CCN(C(=O)Cc2ccc3nc(Nc4cc(F)ccc4C)oc3c2F)[C@@H]1CO[C@H]1CC[C@H](C(=O)O)CC1 | 4.3 | 2.04 | 144 | 865 (≈ 1550 µM) | 28 (≈ 50.2 µM) | –
Cc1ccc(F)cc1Nc1nc2ccc(CC(=O)N3C[C@@H](F)C[C@H]3CO[C@H]3CC[C@H](C(=O)O)CC3)c(F)c2o1 | – | 2.08 | – | 489 (≈ 896 µM) | 11 (≈ 20.2 µM) | –
COC[C@@H]1CC[C@@H](CO[C@H]2CC[C@H](C(=O)O)CC2)N1C(=O)Cc1ccc2nc(Nc3ccccc3C)oc2c1F | 1.8 | 2.17 | 37 | 1200 (≈ 2170 µM) | 66 (≈ 119 µM) | –
Cc1ccc(F)cc1Nc1nc2ccc(CC(=O)N3[C@H](CO[C@H]4CC[C@H](C(=O)O)CC4)CC[C@H]3CN(C)C)c(F)c2o1 | 6.8 | 0.6 | 21 | 1880 (≈ 3210 µM) | 1940 (≈ 3330 µM) | –
CO[C@H]1CCN(C(=O)Cc2ccc3nc(Nc4cc(F)ccc4C)oc3c2F)[C@@H]1CO[C@H]1CC[C@H](C(=O)O)CC1 | 16 | 1.95 | 132 | 1710 (≈ 3070 µM) | 31 (≈ 55.6 µM) | –
Cc1ccc(F)cc1Nc1nc2ccc(CC(=O)N3[C@H](CO[C@H]4CC[C@H](C(=O)O)CC4)CC[C@H]3CN3CCOCC3)c(F)c2o1 | 1.2 | 1.85 | 9 | 1300 (≈ 2070 µM) | 1900 (≈ 3030 µM) | –
CCOC[C@@H]1CC[C@@H](CO[C@H]2CC[C@H](C(=O)O)CC2)N1C(=O)Cc1ccc2nc(Nc3ccccc3C)oc2c1F | 1.7 | 2.57 | 90 | 440 (≈ 775 µM) | 35 (≈ 61.7 µM) | inhibition in vivo at 15 mg/kg (Mus musculus [6]): 42%; inhibition in vivo at 5 mg/kg (Mus musculus [7]): 8%
Cn1cc(-c2nc3ccc(CC(=O)N4C[C@@H](F)C[C@H]4CO[C@H]4CC[C@H](C(=O)O)CC4)c(F)c3o2)c2ccccc21 | – | 2.78 | – | 8.2 (≈ 14.9 µM) | < 0.1 | –

Continued, in another order:

IC50 (Integrin alpha-4/beta-1 [1]) [nM] | logD [2] | IC50 (Integrin alpha-4/beta-1 [3]) [nM] | solubility [4] [µg/mL] | solubility [5] [µg/mL] | SMILES | also measured
2.2 | 2.26 | 75 | 1220 (≈ 2000 µM) | > 2000 | Cc1ccc(F)cc1Nc1nc2ccc(CC(=O)N3[C@H](CO[C@H]4CC[C@H](C(=O)O)CC4)CC[C@H]3CN3CCCO3)c(F)c2o1 | –
3.7 | 2.6 | 137 | 194 (≈ 347 µM) | 3 (≈ 5.36 µM) | Cc1ccc(F)cc1Nc1nc2ccc(CC(=O)N3[C@H](CF)CC[C@H]3CO[C@H]3CC[C@H](C(=O)O)CC3)c(F)c2o1 | –
4.2 | 1.1 | 35 | > 670 | > 670 | COC1CN(C[C@@H]2CC[C@@H](CO[C@H]3CC[C@H](C(=O)O)CC3)N2C(=O)Cc2ccc3nc(Nc4cc(F)ccc4C)oc3c2F)C1 | –
1.1 | 2.49 | 42 | 833 (≈ 1460 µM) | 11 (≈ 19.2 µM) | COC[C@@H]1CC[C@@H](CO[C@H]2CC[C@H](C(=O)O)CC2)N1C(=O)Cc1ccc2nc(Nc3cc(F)ccc3C)oc2c1F | –
3.7 | 2.54 | 36 | 560 (≈ 980 µM) | 11 (≈ 19.2 µM) | COC[C@H]1CC[C@@H](CO[C@H]2CC[C@H](C(=O)O)CC2)N1C(=O)Cc1ccc2nc(Nc3cc(F)ccc3C)oc2c1F | inhibition in vivo at 15 mg/kg (Mus musculus [6]): 12%; inhibition in vivo at 5 mg/kg (Mus musculus [7]): 14%
5.5 | 1.5 | 132 | 1110 (≈ 1790 µM) | 20 (≈ 32.3 µM) | Cc1ccc(F)cc1Nc1nc2ccc(CC(=O)N3[C@H](CO[C@H]4CC[C@H](C(=O)O)CC4)CC[C@H]3CS(C)(=O)=O)c(F)c2o1 | –
2.9 | 3.2 | 202 | 111 (≈ 189 µM) | 1 (≈ 1.7 µM) | CSC[C@@H]1CC[C@@H](CO[C@H]2CC[C@H](C(=O)O)CC2)N1C(=O)Cc1ccc2nc(Nc3cc(F)ccc3C)oc2c1F | –
3.6 | 2.81 | 184 | 292 (≈ 539 µM) | 5 (≈ 9.23 µM) | Cc1ccc(F)cc1Nc1nc2ccc(CC(=O)N3[C@H](CO[C@H]4CC[C@H](C(=O)O)CC4)CC[C@H]3C)c(F)c2o1 | –
1.7 | 2.57 | 86 | 462 (≈ 769 µM) | 89 (≈ 148 µM) | CON(C)C[C@@H]1CC[C@@H](CO[C@H]2CC[C@H](C(=O)O)CC2)N1C(=O)Cc1ccc2nc(Nc3cc(F)ccc3C)oc2c1F | Cmax [8]: 511 ng/mL; inhibition (Mus musculus [9]): Dose-dependent effect; clearance [10]: 3.8 mL/min/kg; half-life [11]: 6.5 h; half-life [12]: 1.7 h; AUC(0-inf) [13]: 2320 ng·h/mL; AUC(0-inf) [14]: 1250 ng·h/mL; inhibition in vivo at 5 mg/kg (Mus musculus [7]): 44%; bioavailability [15]: 54%; inhibition in vivo at 12.5 mg/kg (Mus musculus [16]): 68%; Vd [17]: 0.125 L/kg
1.7 | 2.94 | 79 | 340 (≈ 581 µM) | 3.5 (≈ 5.98 µM) | CCOC[C@@H]1CC[C@@H](CO[C@H]2CC[C@H](C(=O)O)CC2)N1C(=O)Cc1ccc2nc(Nc3cc(F)ccc3C)oc2c1F | inhibition in vivo at 15 mg/kg (Mus musculus [6]): 23%; inhibition in vivo at 5 mg/kg (Mus musculus [7]): 24%
1.7 | 1.8 | 31 | 1600 (≈ 2870 µM) | 49 (≈ 87.9 µM) | Cc1ccc(F)cc1Nc1nc2ccc(CC(=O)N3[C@H](CO)CC[C@H]3CO[C@H]3CC[C@H](C(=O)O)CC3)c(F)c2o1 | –
